Experimental data published in ChEMBL document CHEMBL4316597, “Design, Synthesis, and Biological Evaluation of Itaconic Acid Derivatives as Potential Anti-Influenza Agents” (J Med Chem, 2019).

Experiments:
Influenza A virus [1] = experiment: Antiviral activity against oseltamivir resistant-Influenza A virus A/TW/7855/09 (H1N1) infected in MDCK cells after 72 hrs by crystal violet-staining based assay; type: functional, organism-based
How it was run: (§1)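 Cells seeded at 2 × 10^4/well in E10 (DMEM, 10% FBS), 16–24 h at 37 °C/5% CO2, washed with DPBS, then infected at nine-fold TCID50 with or without serial compound concentrations. Influenza is run in MDCK and enterovirus/rhinovirus in RD. Incubated 72 h, fixed in 4% paraformaldehyde, stained with 0.1% crystal violet, and read for cell density. EC50 = 50% CPE inhibition by Reed–Muench; mean ± S.D. of at least three runs.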

Influenza A virus [2] = experiment: Antiviral activity against oseltamivir resistant-Influenza A virus A/TW/6663/09 (H1N1) infected in MDCK cells after 72 hrs by crystal violet-staining based assay; type: functional, organism-based; how it was run: as §1
[3] = Selectivity ratio of CC50 for MDCK cells to EC50 for oseltamivir resistant-Influenza A virus A/TW/7855/09 (H1N1); type: toxicity; conditions: dog, read-out: Ratio CC50/EC50
How it was run: (§2)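 MDCK cells (2 × 10^4/well, E10, 16–24 h) infected at nine-fold TCID50 with compound for 72 h, 37 °C, 5% CO2. Cells were fixed in 4% paraformaldehyde and stained with crystal violet; EC50 is from Reed–Muench. For CC50, cells had compound alone for 72 h, then MTT 3 h, DMSO, A570, Reed–Muench. SI = CC50/EC50; three independent experiments.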

[4] = Selectivity ratio of CC50 for MDCK cells to EC50 for oseltamivir resistant-Influenza A virus A/TW/6663/09 (H1N1); type: toxicity; conditions: dog, read-out: Ratio CC50/EC50; how it was run: as §2

Work on `C=C(CC(=O)Nc1ccc(F)cc1F)C(=O)Nc1ccc(F)cc1F` yielded an EC50 (Influenza A virus [1]) of 2.6 µM, an EC50 (Influenza A virus [2]) of 4.83 µM and a selectivity ratio [3] of 33. It also gave a selectivity ratio [4] of 18.
